Source: ChEMBL document CHEMBL3102734, “Inhibition of LOX by flavonoids: a structure-activity relationship study” (Eur J Med Chem, 2014)
Active and inactive are the calls of the source. No cut-off for these calls is given here.

Tests used:
[1] = target: T1, Polyunsaturated fatty acid 5-lipoxygenase (Homo sapiens) (UniProt P09917); test: Inhibition of 5-LOX-mediated LTB4 production in human neutrophils using arachidonic acid as substrate at 40 uM preincubated for 10 mins followed by substrate addition measured after 8 mins by enzyme immunoassay relative to control
T1 sequence (whole entry): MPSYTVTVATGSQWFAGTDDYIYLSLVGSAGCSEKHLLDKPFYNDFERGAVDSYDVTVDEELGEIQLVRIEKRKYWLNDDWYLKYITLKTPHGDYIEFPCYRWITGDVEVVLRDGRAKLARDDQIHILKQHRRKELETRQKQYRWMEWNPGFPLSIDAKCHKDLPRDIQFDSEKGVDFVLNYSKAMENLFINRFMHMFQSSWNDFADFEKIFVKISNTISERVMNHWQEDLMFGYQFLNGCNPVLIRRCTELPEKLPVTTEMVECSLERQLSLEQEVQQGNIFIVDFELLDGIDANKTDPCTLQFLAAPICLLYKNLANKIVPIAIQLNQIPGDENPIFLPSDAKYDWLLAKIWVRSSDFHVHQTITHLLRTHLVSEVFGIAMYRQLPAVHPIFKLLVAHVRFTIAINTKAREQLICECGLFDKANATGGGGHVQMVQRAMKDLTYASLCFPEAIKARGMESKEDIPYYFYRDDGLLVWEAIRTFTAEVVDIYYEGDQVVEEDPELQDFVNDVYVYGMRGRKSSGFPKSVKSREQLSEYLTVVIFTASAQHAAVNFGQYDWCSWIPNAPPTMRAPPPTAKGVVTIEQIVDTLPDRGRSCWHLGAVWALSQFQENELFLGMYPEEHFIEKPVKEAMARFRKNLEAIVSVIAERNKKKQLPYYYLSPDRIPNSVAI
Outline: (§1)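 Isolated human neutrophils held in HBSS on ice; viability checked by trypan blue. Cells at 3.5×10^6 cells/mL equilibrated 10 min at 37 °C. Flavonoids (0.15–40 μM) pre-incubated 10 min, then A23187 (5 μM) plus arachidonic acid (10 μg/mL) added for 8 min. Stopped with cold methanol and centrifuged 13,000 g, 1 min, 4 °C. LTB4 measured by EIA and expressed as % inhibition of control. NDGA (1 μM) positive control. At least three experiments.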

[2] = target: T2, Seed linoleate 13S-lipoxygenase-1 (Glycine max) (UniProt P08170); test: Binding affinity to soybean LOX-1 at 1248 uM by STD-[1H] NMR spectroscopic analysis
T2 sequence (whole entry): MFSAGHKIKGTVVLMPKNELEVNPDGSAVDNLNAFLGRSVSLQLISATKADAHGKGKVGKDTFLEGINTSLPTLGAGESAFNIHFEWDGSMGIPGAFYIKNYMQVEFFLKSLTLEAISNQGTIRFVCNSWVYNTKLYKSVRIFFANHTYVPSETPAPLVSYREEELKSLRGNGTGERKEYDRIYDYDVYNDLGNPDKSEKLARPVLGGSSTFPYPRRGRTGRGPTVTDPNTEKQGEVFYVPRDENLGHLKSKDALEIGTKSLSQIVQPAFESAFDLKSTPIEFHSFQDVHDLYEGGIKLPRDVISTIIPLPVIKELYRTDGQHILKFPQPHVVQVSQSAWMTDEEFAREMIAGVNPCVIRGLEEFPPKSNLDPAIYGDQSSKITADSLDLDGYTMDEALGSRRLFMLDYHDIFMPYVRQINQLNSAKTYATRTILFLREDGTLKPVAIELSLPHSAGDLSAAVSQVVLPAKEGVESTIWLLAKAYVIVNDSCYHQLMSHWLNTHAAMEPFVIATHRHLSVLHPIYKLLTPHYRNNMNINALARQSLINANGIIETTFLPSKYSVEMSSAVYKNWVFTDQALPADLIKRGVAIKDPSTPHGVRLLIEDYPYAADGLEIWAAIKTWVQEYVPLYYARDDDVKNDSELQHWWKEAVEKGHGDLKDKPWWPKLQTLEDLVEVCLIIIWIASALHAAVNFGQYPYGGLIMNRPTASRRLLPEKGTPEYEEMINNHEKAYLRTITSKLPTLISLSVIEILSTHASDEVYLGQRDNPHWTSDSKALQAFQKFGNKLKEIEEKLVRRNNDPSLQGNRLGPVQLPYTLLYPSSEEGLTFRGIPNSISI
Outline: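 STD-1H NMR at 37 °C, 600 MHz, cryoprobe. Lyophilized soybean LOX-1 in Tris buffer (20 mM Tris, 7 mM (NH4)2SO4, 3.5 mM MgCl2, 0.3 mM DTT in D2O, pH 9.0). Ligand added from a 16.6 mM DMSO-d6 stock. Final concentrations: LOX 4 μM, ligand 1248 μM, ratio 300:1. On-resonance saturation at 1.0 ppm; off-resonance reference at 20000 Hz.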

[3] = target: T3, Seed linoleate 13S-lipoxygenase-1 (Glycine max, UniProt P08170); test: Uncompetitive inhibition of soybean LOX-1 using linoleic acid as substrate preincubated for 5 mins followed by substrate addition by Lineweaver-Burk plot analysis
T3 sequence (P08170 whole entry): T2 sequence (whole entry)
Outline: (§2)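 Soybean LOX-1 (supplied lyophilized) kinetic assay. Enzyme pre-incubated with inhibitor 5 min, then linoleic acid added. Readings every 30 s for 10 min; rate taken as the 0–3 min slope. Three inhibitor concentrations tested against three substrate concentrations. Inhibition type assigned by nonlinear Michaelis–Menten fitting and Lineweaver–Burk plots. At least four experiments, each in triplicate.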

[4] = target: T4, Polyunsaturated fatty acid 5-lipoxygenase (Homo sapiens, UniProt P09917); test: Inhibition of 5-LOX-mediated LTB4 production in human neutrophils using arachidonic acid as substrate preincubated for 10 mins followed by substrate addition measured after 8 mins by enzyme immunoassay
T4 sequence (P09917 whole entry): T1 sequence (whole entry)
Outline: as §1, with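 “blue.” for “blue. Cells at 3.5×10^6 cells/mL equilibrated 10 min at 37 °C.”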

[5] = target: T3, Seed linoleate 13S-lipoxygenase-1; test: Mixed noncompetitive type inhibition of soybean LOX-1 using linoleic acid as substrate preincubated for 5 mins followed by substrate addition by Lineweaver-Burk plot analysis
Outline: as §2, with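 “added. Conversion to the cis,trans-hydroperoxide followed at 234 nm at 30 °C with continuous soft shaking.” for “added.”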

Row | Structure (SMILES) | inhibition [1] | Activity [2] | Ki [3] [µM] | IC50 [4] [µM] | Ki [5] [µM]
1 | O=c1cc(-c2cccc(O)c2)oc2cc(O)ccc12 | 51.4% |  |  |  | 
2 | O=c1cc(-c2ccc(O)c(O)c2)oc2cccc(O)c12 |  | Active | 18 | 2.9 | 
3 | O=c1cc(-c2ccc(O)cc2)oc2cc(O)cc(O)c12 [APIGENIN] | < 50% | Active |  |  | 178
4 | COc1ccc(-c2cc(=O)c3c(O)cc(O)cc3o2)cc1 | Active | Active |  |  | 
5 | O=c1cc(-c2ccc(O)cc2)oc2cc(O)ccc12 | < 50% |  |  |  | 
6 | O=c1cc(-c2ccc(O)cc2)oc2ccccc12 | 38.4% |  |  |  | 
7 | O=c1cc(-c2ccccc2)oc2ccccc12 | < 50% |  |  |  | 
8 | O=c1cc(-c2ccc(O)cc2)oc2cccc(O)c12 | 29.8% | Active |  |  | 103
9 | O=c1cc(-c2ccc(O)c(O)c2)oc2ccccc12 |  | Active |  | 1.7 | 84.5
10 | O=c1cc(-c2ccccc2)oc2cc(O)cc(O)c12 [CHRYSIN] | < 50% | Active |  |  | 19.4
11 | O=c1cc(-c2cccc(O)c2)oc2cccc(O)c12 | < 50% |  |  |  | 
12 | O=C1CC(c2ccc(O)cc2)Oc2cc(O)cc(O)c21 (racemic) | < 50% |  |  |  | 
